A short description of assay [1]: Inhibition of Bcl-XL (unknown origin) after 3 hrs by fluorescence polarization competition assay. Details: species or system Homo sapiens. (In general: Fluorescence polarisation rises when a labelled molecule tumbles more slowly, as on binding a larger partner.)
The species named for assay [2] is Homo sapiens. Description: Selectivity ratio of Ki for Bcl-XL (unknown origin) to Ki for His6-MBP tagged recombinant human Mcl-1 residues 172 to 327 expressed in Escherichia coli. The gist of the method: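 Ratio computed as Ki(Bcl-xL) divided by Ki(Mcl-1). Both Ki values come from FP competition IC50s converted with the Nikolovska-Coleska equation, averaged over at least two independent assays. Hill-equation fit gives the IC50.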

Assay [3] deals with T1, Induced myeloid leukemia cell differentiation protein Mcl-1 (Homo sapiens, UniProt Q07820). Kind of assay: Inhibition of His6-MBP tagged recombinant human Mcl-1 residues 172 to 327 expressed in Escherichia coli assessed as inhibition of interaction with Bak BH3 peptide (GQVGRQLAIIGDDINR) after 3 hrs by fluorescence polarization competition assay.
Assay [4] has as its system A-375. Description: Antiproliferative activity against human A375 cells after 48 hrs by Cell titer blue viability assay. The assay is classed as functional, cell-based. Conditions: A-375, 48 h. The gist of the method:
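A375 cells seeded at 5,000/well in DMEM with 10% HIFBS and PenStrep, cultured overnight. Compounds added at final 4.69–300 μM (two-fold series) in 1% DMSO; vehicle controls also at 1% DMSO. After 48 h exposure, Cell Titer-Blue added for 2 h, fluorescence read at 560 ex/590 em. Percent viability relative to untreated cells, corrected for cell-free background.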
In general terms: Alamar Blue is a resazurin reagent that responds to reducing activity.

The test system of assay [5] is SK-MEL-5. Description: Antiproliferative activity against human SK-MEL-5 cells after 48 hrs by Cell titer blue viability assay. Conditions: SK-MEL-5, 48 h. In kind it is functional, cell-based.
For assay [6], the target named is T1, Induced myeloid leukemia cell differentiation protein Mcl-1. Description: Binding affinity to recombinant human 15N-labeled Mcl-1 (172 to 327 residues) expressed in Escherichia coli by NMR spectroscopy. The procedure, abridged:
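Proton shifts were referenced to the H2O/HDO signal (4.658 ppm versus external TSP) at 37 °C. The protein was size-exclusion purified to >98% purity by SDS-PAGE, with concentration determined by Bradford assay.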

The structures appear in SMILES notation. Activity calls are given as the source filed them. No cut-off for these calls is given here.

T1 sequence (Q07820 whole entry, the tested form may be a part): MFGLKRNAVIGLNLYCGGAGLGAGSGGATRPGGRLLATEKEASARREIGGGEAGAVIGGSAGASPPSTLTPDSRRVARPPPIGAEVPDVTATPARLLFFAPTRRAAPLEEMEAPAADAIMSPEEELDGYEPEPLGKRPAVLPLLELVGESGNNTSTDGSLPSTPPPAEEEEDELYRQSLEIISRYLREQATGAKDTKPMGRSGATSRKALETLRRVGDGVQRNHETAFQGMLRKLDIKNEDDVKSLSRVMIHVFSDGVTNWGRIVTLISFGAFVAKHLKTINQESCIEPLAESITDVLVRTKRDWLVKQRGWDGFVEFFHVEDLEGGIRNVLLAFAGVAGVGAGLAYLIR

By Ki is commonly meant a measure of affinity in units of concentration, obtained from inhibition or displacement. For `O=C(O)c1cc(S(=O)(=O)Nc2ccc(Oc3cccc4ccccc34)cc2)c2ccccc2c1O`, the Ki in assay [1] (read-out: Ki) was 0.22 µM. Also, in assay [2], the Ratio Ki was 3.7.

Turning to `O=C(O)c1cc(S(=O)(=O)Nc2ccccc2)c2ccccc2c1O`, the Ki result in assay [1] is reported as “Not Active”.

As for `NS(=O)(=O)c1cc(C(=O)O)c(O)c2ccccc12`, the Ki result in assay [1] is reported as “Not Active”.

In the case of `O=C(O)c1cc(S(=O)(=O)NCC2CCCCC2)c2ccccc2c1O`, the Ki in assay [1] (read-out: Ki) is 77.6 µM. For the same molecule, the Ratio Ki in assay [2] was determined as 11.

For `COC(=O)c1cc(S(=O)(=O)N(CC(C)C)c2ccc(Br)cc2)c2ccccc2c1OC`, the Ki in assay [3] is over 500 µM.

As for `O=C(O)c1cc(S(=O)(=O)Nc2ccc3ccccc3c2)c2ccccc2c1O`, the Ki in assay [1] (read-out: Ki) was 68.5 µM. In addition, the Ratio Ki in assay [2] was 15.

On to `CN(C)S(=O)(=O)c1cc(C(=O)O)c(O)c2ccccc12`, for which, in assay [1], the Ki result is “Not Active”.

The term IC50 denotes the point on the concentration scale where inhibition reaches its midpoint. A high value points to weaker potency in that assay. As to `COC(=O)c1cc(S(=O)(=O)N(CC(C)C)c2ccc(OC(C)C)cc2)c2ccccc2c1O`, the inhibition result in assay [3] is “inactive”. In addition, the IC50 in assay [4] and in assay [5] was 300 µM in each case.

`Cc1cc(Oc2ccc(N(C3CCCC3)S(=O)(=O)c3cc(C(=O)O)c(O)c4ccccc34)cc2)cc(C)c1Cl`: the Ki in assay [1] (read-out: Ki) turned out to be 0.29 µM. Besides, the Ratio Ki in assay [2] stood at 8.8.

Turning to `COC(=O)c1cc(S(=O)(=O)N(CC(C)C)c2ccc(Br)cc2)c2ccccc2c1O`, the Ki in assay [3] is over 500 µM.

Consider `O=C(O)c1cc(S(=O)(=O)Nc2cccc3ccccc23)c2ccccc2c1O`, for which the Ki in assay [1] (read-out: Ki) is 110 µM. In addition, the Ratio Ki in assay [2] was determined as 10.

As to `COc1ccc(NS(=O)(=O)c2cc(C(=O)O)c(O)c3ccccc23)cc1`, the Ki in assay [1] (read-out: Ki) stood at 71.9 µM. For the same molecule, the Ratio Ki in assay [2] was 6.

As to `O=C(O)c1cc(S(=O)(=O)Nc2ccc(Br)cc2Br)c2ccccc2c1O`, the Ki in assay [1] (read-out: Ki) is 2.31 µM. Besides, the Ratio Ki in assay [2] worked out at 5.5.

As to `O=C(O)c1cc(S(=O)(=O)Nc2ccc(Br)cc2)c2ccccc2c1O`, the Ki in assay [1] (read-out: Ki) was 51.4 µM. For the same molecule, the Ratio Ki in assay [2] turned out to be 19. Further, the IC50 in assay [4] and in assay [5] was 300 µM throughout.

With `Cc1cc(Oc2ccc(N(CC(C)C)S(=O)(=O)c3cc(C(=O)O)c(O)c4ccccc34)cc2)cc(C)c1Cl`, the Ki in assay [1] (read-out: Ki) turned out to be 0.17 µM. The Ratio Ki in assay [2] came out at 2.1.

For `O=C(O)c1cc(S(=O)(=O)Nc2ccc(Oc3ccc(Cl)cc3Cl)cc2)c2ccccc2c1O`, in assay [1] (read-out: Ki), the Ki is 0.19 µM. In addition, the Ratio Ki in assay [2] was 2.4.

As to `O=C(O)c1cc(S(=O)(=O)Nc2ccccc2C(F)(F)F)c2ccccc2c1O`, the Ki in assay [1] (read-out: Ki) was found to be 19.3 µM. The Ratio Ki in assay [2] was 4.8.

Turning to `O=C(O)c1cc(S(=O)(=O)NCc2ccccc2)c2ccccc2c1O`, in assay [1], the Ki entry was “Not Active”.

In the case of `Cc1cc(Oc2ccc(NS(=O)(=O)c3cc(C(=O)O)c(O)c4ccccc34)cc2)cc(C)c1Cl`, the Ki in assay [1] (read-out: Ki) amounted to 0.48 µM. In assay [2], the Ratio Ki was determined as 4.1.

With `Cc1cc(Oc2ccc(N(Cc3ccccc3)S(=O)(=O)c3cc(C(=O)O)c(O)c4ccccc34)cc2)cc(C)c1Cl`, in assay [1] (read-out: Ki), the Ki came to 0.34 µM. The IC50 in assay [4] was 50 µM; in assay [5], 90 µM.

Take `CC(C)CN(c1ccc(OC(C)C)cc1)S(=O)(=O)c1cc(C(=O)O)c(O)c2ccccc12`: the Ki in assay [1] (read-out: Ki) worked out at 6.08 µM. Further, the IC50 in assay [4] was determined as 150 µM; in assay [5] it was 300 µM. For the same molecule, in assay [6], the result was Active.

With `O=C(O)c1cc(S(=O)(=O)Nc2ccc(Oc3cccc(Br)c3)cc2)c2ccccc2c1O`, in assay [1] (read-out: Ki), the Ki stood at 0.3 µM. Further, the Ratio Ki in assay [2] came out at 3.8.

Consider `CC(C)Oc1ccc(NS(=O)(=O)c2cc(C(=O)O)c(O)c3ccccc23)cc1`, for which the Ki entry in assay [1] is reported as “Not Active”.

For the molecule `Cc1cc(C)cc(Oc2ccc(NS(=O)(=O)c3cc(C(=O)O)c(O)c4ccccc34)cc2)c1`, the Ki in assay [1] (read-out: Ki) stood at 0.39 µM. Moreover, in assay [2], the Ratio Ki is 1.4.

For `Cc1ccc(Oc2ccc(NS(=O)(=O)c3cc(C(=O)O)c(O)c4ccccc34)cc2)cc1`, the inhibition constant Ki in assay [1] (read-out: Ki) was 0.84 µM. For the same molecule, in assay [2], the Ratio Ki worked out at 2.5.

For `O=C(O)c1cc(S(=O)(=O)Nc2ccc([N+](=O)[O-])cc2)c2ccccc2c1O`, in assay [1] (read-out: Ki), the inhibition constant Ki stood at 23.3 µM. Besides, in assay [2], the Ratio Ki amounted to 5.2.

As to `O=C(O)c1cc(S(=O)(=O)NCc2ccc(Cl)cc2)c2ccccc2c1O`, in assay [1] (read-out: Ki), the Ki was determined as 338 µM. Also, the Ratio Ki in assay [2] came to 16.

For the molecule `CC(=O)OCOC(=O)c1cc(S(=O)(=O)N(CC(C)C)c2ccc(OC(C)C)cc2)c2ccccc2c1O`, in assay [3], the inhibition entry is “inactive”. The molecule also registered an IC50 in assay [5] of 15 µM.

The values are drawn from ChEMBL document CHEMBL3779852, “Structure-based design of N-substituted 1-hydroxy-4-sulfamoyl-2-naphthoates as selective inhibitors of the Mcl-1 oncoprotein” (Eur J Med Chem, 2016).
